Reference: PMC2692502 (Journal of Antimicrobial Chemotherapy, 2009)
Read-outs that look alike come from different tables or passages of the source.

Key:
[1] = cited from earlier work
[2] = format: in vivo, human; details: for AUC(0-t): AUC0–t, trapezoidal rule; for clearance: CL, healthy adult volunteers
Method in brief: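 Healthy adult volunteers, randomized open-label two-period crossover: a single 6 mg/kg dose given as a 30 min iv infusion and as a 2 min iv injection, with a 5 day washout. Heparinized blood was drawn predose, immediately after dosing and up to 36 h after dosing ended. Total plasma drug was measured by HPLC (LLOQ 3 mg/L). Non-compartmental trapezoidal AUC was computed. The injection:infusion ratio (95% CI) came from ANOVA of log-transformed values.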

[3] = independent of the daptomycin concentration; cited from earlier work
[4] = Study 2: safety and tolerability; format: in vivo, human
Method in brief: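 Healthy adults (24 enrolled) were randomized 3:2:1 in a single-blind, placebo-controlled, parallel-group design. Groups received test compound 6 mg/kg, 4 mg/kg or placebo as a 2 min peripheral iv injection by syringe driver, once daily for 7 days. All subjects entered the safety analysis. The investigator graded AEs for relatedness (not, unlikely, possibly, probably) and severity. Tabulated AEs were possibly or probably related. Follow-up was 9–11 days after last dose.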

[5] = Study 1: safety and tolerability; format: in vivo, human; details: Study 1, 6 mg/kg
Method in brief: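 Healthy adult volunteers in a randomized, open-label, single-dose, two-period crossover. Each received test compound 6 mg/kg as a 30 min iv infusion and as a 2 min peripheral iv injection by syringe driver, in random order, with a 5-day washout. The investigator graded AEs for relatedness (not, unlikely, possibly, probably related) and severity (mild/moderate/severe). Tabulated AEs were possibly or probably related. Follow-up was 1–11 days post-dose.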

[6] = Study 1, 2 min iv injection relative to 30 min iv infusion, 6 mg/kg, ANOVA of log-transformed values, n = 15
[7] = Study 2, 4 mg/kg 2 min iv injection once daily for 7 days, n = 8
[8] = Study 2, 6 mg/kg 2 min iv injection once daily for 7 days, n = 12

CCCCCCCCCC(=O)N[C@@H](Cc1c[nH]c2ccccc12)C(=O)N[C@H](CC(N)=O)C(=O)N[C@@H](CC(=O)O)C(=O)N[C@@H]1C(=O)NCC(=O)N[C@@H](CCCN)C(=O)N[C@@H](CC(=O)O)C(=O)N[C@H](C)C(=O)N[C@@H](CC(=O)O)C(=O)NCC(=O)N[C@H](CO)C(=O)N[C@@H]([C@H](C)CC(=O)O)C(=O)N[C@@H](CC(=O)c2ccccc2N)C(=O)O[C@@H]1C [daptomycin]
steady state reached by ([1]; 30 min iv infusion, independent of dose): ≤ 3 days
volume of distribution (V) ([1]; average): ~0.1 L/kg
95% CI for the ratio of the geometric means, AUC0–t [2, 6]: 0.8709–1.0055
95% CI for the ratio of the geometric means, AUC0–∞ [2, 6]: 0.9007–1.0117
95% CI for the ratio of the geometric means, Cmax [2, 6]: 0.9588–1.1719
t1/2 ([2]; Study 1, single 6 mg/kg dose, 30 min iv infusion, plasma, HPLC, non-compartmental, harmonic mean (SD), n = 15, SD): 8.7 (0.9) h
AUC(0-t) ([2]; both, human, plasma, iv, 6 mg/kg, Study 1, single 6 mg/kg dose, 2 min iv injection, HPLC, arithmetic mean (SD), n = 15, not dose-normalized, SD): 626 µg·h/mL
AUC(0-t) ([2]; both, human, plasma, iv, 6 mg/kg, Study 1, single 6 mg/kg dose, 30 min iv infusion, HPLC, arithmetic mean (SD), n = 15, not dose-normalized, SD): 670 µg·h/mL
AUC(0-inf) ([2]; both, human, plasma, iv, 6 mg/kg, AUC0–∞, Study 1, single 6 mg/kg dose, 2 min iv injection, HPLC, arithmetic mean (SD), n = 15, not dose-normalized, SD): 691 µg·h/mL
clearance ([2]; both, human, plasma, iv, 6 mg/kg, Study 1, single 6 mg/kg dose, 2 min iv injection, HPLC, non-compartmental, arithmetic mean (SD), n = 15, SD): 0.148 mL/min/kg
clearance ([2]; both, human, plasma, iv, 6 mg/kg, Study 1, single 6 mg/kg dose, 30 min iv infusion, HPLC, non-compartmental, arithmetic mean (SD), n = 15, SD): 0.138 mL/min/kg
Cmax ([2]; both, human, plasma, iv, 6 mg/kg, Cmax, Study 1, single 6 mg/kg dose, 30 min iv infusion, HPLC, arithmetic mean (SD), n = 15, not dose-normalized, SD): 88.4 µg/mL
Vd ([2]; both, human, plasma, iv, 6 mg/kg, SD): 0.113 L/kg
protein bound [3]: 90–93%
Subjects with at least one adverse event possibly or probably related to study drug: Any adverse event [4, 7]: 2 (25) n (%)
Subjects with related adverse event: Gastrointestinal disorders [4, 7]: 1 (13) n (%)
Subjects with related adverse event: Infections and infestations [4, 7]: 0 n (%)
Subjects with related adverse event: Nervous system disorders [4, 7]: 1 (13) n (%)
Subjects with related adverse event: dizziness [4, 7]: 0 n (%)
Subjects with related adverse event: dizziness postural [4, 7]: 0 n (%)
Subjects with related adverse event: flatulence [4, 7]: 1 (13) n (%)
Subjects with related adverse event: headache [4, 7]: 0 n (%)
Subjects with related adverse event: lethargy [4, 7]: 1 (13) n (%)
Subjects with related adverse event: nausea [4, 7]: 0 n (%)
Subjects with related adverse event: pain in extremity [4, 7]: 1 (13) n (%)
Subjects with related adverse event: paraesthesia [4, 7]: 0 n (%)
Subjects with related adverse event: upper respiratory tract infection [4, 7]: 0 n (%)
subjects with erythema (local injection-site reaction) [4, 7]: five subjects
Subjects with at least one adverse event possibly or probably related to study drug: Any adverse event [4, 8]: 3 (25) n (%)
Subjects with related adverse event: Gastrointestinal disorders [4, 8]: 0 n (%)
Subjects with related adverse event: Infections and infestations [4, 8]: 0 n (%)
Subjects with related adverse event: Nervous system disorders [4, 8]: 3 (25) n (%)
Subjects with related adverse event: dizziness [4, 8]: 1 (8) n (%)
Subjects with related adverse event: dizziness postural [4, 8]: 1 (8) n (%)
Subjects with related adverse event: flatulence [4, 8]: 0 n (%)
Subjects with related adverse event: headache [4, 8]: 1 (8) n (%)
Subjects with related adverse event: lethargy [4, 8]: 0 n (%)
Subjects with related adverse event: nausea [4, 8]: 0 n (%)
Subjects with related adverse event: pain in extremity [4, 8]: 0 n (%)
Subjects with related adverse event: paraesthesia [4, 8]: 0 n (%)
Subjects with related adverse event: upper respiratory tract infection [4, 8]: 0 n (%)
subjects with erythema (local injection-site reaction) [4, 8]: two subjects
time to resolution of local injection-site reactions ([4]; Study 2, 2 min iv injection, reactions generally mild and transient): ≤ 1 h
serious or other significant AEs ([4]; Study 2, multiple-dose, 24 subjects enrolled (placebo included)): no serious or other significant AEs
local tolerability reaction: mild tenderness ([5]; 2 min iv injection group): one subject
Subjects with at least one adverse event possibly or probably related to study drug: Any adverse event ([5]; 2 min iv injection, n = 16): 4 (25) n (%)
Subjects with related adverse event: Gastrointestinal disorders ([5]; 2 min iv injection, n = 16): 1 (6) n (%)
Subjects with related adverse event: Infections and infestations ([5]; 2 min iv injection, n = 16): 1 (6) n (%)
Subjects with related adverse event: Nervous system disorders ([5]; 2 min iv injection, n = 16): 1 (6) n (%)
Subjects with related adverse event: fatigue ([5]; 2 min iv injection, n = 16): 1 (6) n (%)
Subjects with related adverse event: headache ([5]; 2 min iv injection, n = 16): 1 (6) n (%)
